Series [1] is described as follows: Ratio of TICD50 to that of IC50 of human immunodeficiency virus (HIV-1). Details: reference not given here. Format: functional.
Series [2] relates to Rauscher murine leukemia virus. As to the kind of experiment: Concentration of compound required to inhibit 50% of viral replication of Rauscher-Murine leukemia virus. Format: functional, organism-based.
Series [3] relates to CCRF-CEM. Nature of the series: Concentration of compound required to inhibit 50% of host cell replication of human immunodeficiency virus in CEM-F cells. Format: functional.
In series [4] the test system is Rauscher murine leukemia virus. As to the kind of experiment: Concentration of compound required to inhibit 50% of host cell replication of Rauscher-Murine leukemia virus. Format: functional.
In series [5] the test system is CCRF-CEM. Nature of the series: Concentration of compound required to inhibit 50% of viral replication of human immunodeficiency virus in CEM-F cells. Format: functional, cell-based.
The nature of series [6]: Ratio of TICD50 to that of IC50 of Rauscher-Murine leukemia virus (R-MuLv). Format: functional. On the set-up: reference not given here.
The nature of series [7]: Metabolic stability (Half life)of the compound at pH-7.4 was evaluated. Format: ADME. The procedure, abridged: (§1)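 Compound at 2 mg/mL held at 37 °C in phosphate-buffered saline, pH 7.4, with no enzymes present. At various times, aliquots were analysed by reverse-phase C-18 HPLC with a linear 0–30% CH3CN gradient into 0.01 M ammonium acetate (pH 5.5) over 30 min, monitored by UV at 254 nm. Intact anhydro compound, generated parent nucleoside and pyrimidine base were measured, and the half-life was derived.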

A short description of series [8]: Metabolic stability (Half life) at pH-2.0 was evaluated. Format: ADME. A digest of the protocol: (§2)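 Chemical (non-enzymatic) stability. Each compound at 2 mg/mL was incubated in 0.01 N HCl (pH 2.0) at 37 °C. Aliquots taken at various times were run on reverse-phase C-18 HPLC with a linear 0–30% CH3CN gradient into 0.01 M ammonium acetate (pH 5.5) over 30 min, with UV detection at 254 nm. Remaining anhydro compound, released parent nucleoside and pyrimidine base were quantified, and the half-life was derived.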

Series [9] can be described thus: Metabolic stability (Half life)of the compound at pH-2.0 was evaluated. Format: ADME. The following applies: read-out: T1/2 h/. The procedure, abridged:
as §2

Series [10] is described as follows: Metabolic stability (Half life) at pH-7.4 was evaluated. Format: ADME. A digest of the protocol:
as §1

Series [11] concerns Rauscher murine leukemia virus. Nature of the series: Cytotoxic concentration of compound required to inhibit 50% of host cell replication of Rauscher-Murine leukemia virus. Format: functional.

Where only a bound is given, the exact number is not on record here.

For the molecule `[N-]=[N+]=N[C@H]1C[C@H](n2cc(I)c(=O)[nH]c2=O)O[C@@H]1CO`, the values for the Ratio in series [1] and in series [6] were 12 and 1257, respectively. Besides, the IC50 is 0.21 µM in series [2] and 12.6 µM in [5]. For the same molecule, the “CC50 (50% host cell growth inhibition)” value in series [3] was determined as 153 µM. In addition, the TCID50 in [4] was >264 µM.
For the molecule `CC1=CN([C@H]2C[C@H](N=[N+]=[N-])[C@@H](CO)O2)C(N)NC1=O` (stereo partly specified), the figures for the Ratio in [1] and in series [6] were 39 and 3, respectively. Besides, the half-life in series [7] is > 168 h; in [8] it was 2.33 h. In addition, the figures for the concentration for half-maximal inhibition (IC50) in series [2] and in series [5] were 114 µM and 12 µM, respectively. In series [3], the “CC50 (50% host cell growth inhibition)” value came out at 470 µM. Moreover, in [4], the TCID50 is >376 µM.
As for `[N-]=[N+]=N[C@H]1C[C@H](n2ccc(=O)[nH]c2=O)O[C@@H]1CO` [NAVURIDINE], the Ratio in series [1] turned out to be 60; in series [6], 3. Further, the results for the IC50 in [2] and in [5] were 138 µM and 2.76 µM, respectively. Further, the TCID50 in series [3] was 166 µM; in [4], >395 µM.
Take `[N-]=[N+]=N[C@H]1C[C@H]2O[C@@H]1COC1NC(=O)C=CN12` (stereo partly specified): the Ratio in series [1] came out at 20. Besides, the “CC50 (50% host cell growth inhibition)” value in series [3] was >100 µM. In series [5], this molecule gave an IC50 of 4.95 µM. For the same molecule, the results for the half-life in [9] and in series [10] were 0.188 h and 120 h, respectively.
As for `[N-]=[N+]=N[C@H]1C[C@H]2O[C@@H]1COC1NC(=O)C(I)=CN12` (stereo partly specified), the Ratio came to 7 in [1] and 16 in [6]. Also, the results for the IC50 in series [2] and in [5] were 17.7 µM and 27.1 µM, respectively. Also, the “CC50 (50% host cell growth inhibition)” value in series [3] was 194 µM. The TCID50 in series [4] is >277 µM.
Consider `Cc1cn([C@H]2CC[C@@H](CO)O2)c(=O)[nH]c1=O`, for which the Ratio in series [1] is given as 631; in series [6] it was 1. For the same molecule, the IC50 in [2] is > 442 µM; in [5], 0.38 µM. Further, in series [4], the TCID50 was >442 µM.
On to `CC1=CN2C(NC1=O)OC[C@@H]1CC[C@H]2O1` (stereo partly specified), for which the Ratio in [1] stood at 7; in series [6], 1. For the same molecule, the half-life in series [7] was 84.3 h; in [8] it was 0.00381 h. Moreover, the half-maximal inhibitory concentration (IC50) in series [2] was > 480 µM; in series [5], 48 µM. Also, the “CC50 (50% host cell growth inhibition)” value in series [3] is 346 µM. In [11], the TCID50 was >480 µM.
On to `Cc1cn([C@H]2C[C@H](N=[N+]=[N-])[C@@H](CO)O2)c(=O)[nH]c1=O` [ZIDOVUDINE], for which the Ratio in series [1] turned out to be 290; in series [6] it was 17391. Further, the figures for the 50% inhibitory concentration (IC50) in series [2] and in series [5] were 0.023 µM and 0.1 µM, respectively. Moreover, the TCID50 in [4] was >400 µM.
Regarding `[N-]=[N+]=N[C@H]1C[C@H]2O[C@@H]1COC1NC(=O)C(Br)=CN12` (stereo partly specified), the Ratio in series [1] was 6; in [6], 20. The IC50 in series [2] is 16.1 µM; in series [5], 28 µM. For the same molecule, in series [3], the “CC50 (50% host cell growth inhibition)” value is 168 µM. In addition, the TCID50 in series [4] was >319 µM. Also, the half-life came out at 60.5 h in series [10] and 0.238 h in series [8].
Regarding `CC1=CN2C(NC1=O)OC[C@H]1O[C@@H]2C[C@@H]1N=[N+]=[N-]` (stereo partly specified), the Ratio was 179 in [1] and 1481 in [6]. For the same molecule, the half-inhibitory concentration (IC50) in series [2] stood at 0.27 µM; in series [5] it was 0.56 µM. Moreover, in series [3], the “CC50 (50% host cell growth inhibition)” value was >100 µM. The TCID50 in series [4] is >400 µM. Besides, the half-life in series [10] is > 75 h; in [8] (read-out: T1/2 h/), 0.492 h.
Regarding `[N-]=[N+]=N[C@H]1C[C@H](n2cc(Br)c(=O)[nH]c2=O)O[C@@H]1CO`, the results for the Ratio in series [1] and in [6] were 15 and 1309, respectively. The 50% inhibitory concentration (IC50) came to 0.23 µM in [2] and 8.73 µM in [5]. Besides, the “CC50 (50% host cell growth inhibition)” value in [3] was 127 µM. Further, the TCID50 in series [4] is >301 µM.
